According to ChEMBL document CHEMBL5674883, “The Heterochromatin Landscape in Migrating Cells and the Importance of H3K27me3 for Associated Transcriptome Alterations” (Cells, 2018):

Legend:
Format in all cases: cell-based
[1] = target: Histone-lysine N-methyltransferase EZH2 (Mus musculus) (UniProt Q61188); experiment: Inhibition of EZH2 in mouse B16-F1 migrating cells assessed as fold change in H3K27me3-buffered regulated Kcnj14-mRNA expression at 3 uM measured by ChIP-seq analysis relative to control cells
In short: (§1)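 Confluent B16-F1 cells on fibronectin-coated plates, cultured at 37 °C and 7% CO2, were scratched at multiple sites to induce migration. They were then held 3 h in growth medium containing 3 µM GSK343, with the inhibitor added 3 h before lysis. Unscratched cells served as controls. Poly A mRNA was analysed by RNA-seq (n=3 GSK343, n=5 controls). Linear models removed batch effects, and buffered genes were those altered only under GSK343 (FDR <0.05, fold change >1.3).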

[2] = target: Histone-lysine N-methyltransferase EZH2 (Mus musculus) (UniProt Q61188); experiment: Inhibition of EZH2 in mouse B16-F1 migrating cells assessed as fold change in H3K27me3-buffered regulated Tuba4a-mRNA expression at 3 uM measured by […] analysis relative to control cells
In short: (§2)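 Confluent B16-F1 cells on fibronectin-coated plates were scratched at multiple sites, washed once with DMEM and left to migrate 3 h in growth medium (37 °C, 7% CO2); unscratched cells served as control. GSK343 (3 µM) was added 3 h before lysis. Poly A mRNA was sequenced (RNA-seq), with 5 replicates for untreated and 3 for treated cells. Differential expression was called by linear model with batch correction, at FDR <0.05 and fold change ≥1.3.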

[3] = target: Histone-lysine N-methyltransferase EZH2 (Mus musculus) (UniProt Q61188); experiment: Inhibition of EZH2 in mouse B16-F1 migrating cells assessed as fold change in H3K27me3-buffered regulated A130010J15Rik-mRNA expression at 3 uM measured by […] analysis relative to control cells; in short: as §1
[4] = target: Histone-lysine N-methyltransferase EZH2 (Mus musculus) (UniProt Q61188); experiment: Inhibition of EZH2 in mouse B16-F1 migrating cells assessed as fold change in H3K27me3-buffered regulated Lrp4-mRNA expression at 3 uM measured by […] analysis relative to control cells; in short: as §1
[5] = target: Histone-lysine N-methyltransferase EZH2 (Mus musculus) (UniProt Q61188); experiment: Inhibition of EZH2 in mouse B16-F1 migrating cells assessed as fold change in H3K27me3-buffered regulated Itpk1-mRNA expression at 3 uM measured by […] analysis relative to control cells; in short: as §1
[6] = target: Histone-lysine N-methyltransferase EZH2 (Mus musculus) (UniProt Q61188); experiment: Inhibition of EZH2 in mouse B16-F1 migrating cells assessed as fold change in H3K27me3-buffered regulated Rev3l-mRNA expression at 3 uM measured by ChIP-seq analysis relative to control cells; in short: as §1
[7] = target: Histone-lysine N-methyltransferase EZH2 (Mus musculus) (UniProt Q61188); experiment: Inhibition of EZH2 in mouse B16-F1 migrating cells assessed as fold change in H3K27me3-buffered regulated 1700027J19Rik-mRNA expression at 3 uM measured by […] analysis relative to control cells; in short: as §1
[8] = target: Histone-lysine N-methyltransferase EZH2 (Mus musculus) (UniProt Q61188); experiment: Inhibition of EZH2 in mouse B16-F1 migrating cells assessed as fold change in H3K27me3-buffered regulated Synm-mRNA expression at 3 uM measured by […] analysis relative to control cells; in short: as §2
[9] = target: Histone-lysine N-methyltransferase EZH2 (Mus musculus) (UniProt Q61188); experiment: Inhibition of EZH2 in mouse B16-F1 migrating cells assessed as fold change in H3K27me3-buffered regulated 5031439G07Rik-mRNA expression at 3 uM measured by […] analysis relative to control cells; in short: as §1
[10] = target: Histone-lysine N-methyltransferase EZH2 (Mus musculus) (UniProt Q61188); experiment: Inhibition of EZH2 in mouse B16-F1 migrating cells assessed as fold change in H3K27me3-buffered regulated Fam184b-mRNA expression at 3 uM measured by […] analysis relative to control cells; in short: as §1
[11] = target: Histone-lysine N-methyltransferase EZH2 (Mus musculus) (UniProt Q61188); experiment: Inhibition of EZH2 in mouse B16-F1 migrating cells assessed as fold change in H3K27me3-independent regulated Pwwp2b-mRNA expression at 3 uM measured by […] analysis relative to control cells; in short: as §2
[12] = target: Histone-lysine N-methyltransferase EZH2 (Mus musculus) (UniProt Q61188); experiment: Inhibition of EZH2 in mouse B16-F1 migrating cells assessed as fold change in H3K27me3-buffered regulated Ccdc126-mRNA expression at 3 uM measured by […] analysis relative to control cells; in short: as §1
[13] = target: Histone-lysine N-methyltransferase EZH2 (Mus musculus) (UniProt Q61188); experiment: Inhibition of EZH2 in mouse B16-F1 migrating cells assessed as fold change in H3K27me3-buffered regulated Map3k20-mRNA expression at 3 uM measured by ChIP-seq analysis relative to control cells; in short: as §1
[14] = target: Histone-lysine N-methyltransferase EZH2 (Mus musculus) (UniProt Q61188); experiment: Inhibition of EZH2 in mouse B16-F1 migrating cells assessed as fold change in H3K27me3-buffered regulated Sqle-mRNA expression at 3 uM measured by […] analysis relative to control cells; in short: as §2
[15] = target: Histone-lysine N-methyltransferase EZH2 (Mus musculus) (UniProt Q61188); experiment: Inhibition of EZH2 in mouse B16-F1 migrating cells assessed as fold change in H3K27me3-buffered regulated Tead4-mRNA expression at 3 uM measured by […] analysis relative to control cells; in short: as §2
[16] = target: T1, RNA polymerase II (Mus musculus) (UniProt P08775+Q8CFI7+P97760+A0A3Q4L2S8+Q80UW8+P61219+P62488+Q923G2+P60898+O08740+Q63871+P62876); experiment: Inhibition of RNA polymerase II in mouse B16-F1 migrating cells assessed as fold change in Rpl14-RNA stability at 0.1 mM measured by […] analysis relative to control cells
[17] = target: T1, RNA polymerase II (Mus musculus); experiment: Inhibition of RNA polymerase II in mouse B16-F1 migrating cells assessed as fold change in Lgals3-RNA stability at 0.1 mM measured by ChIP-seq analysis relative to control cells
[18] = target: T1, RNA polymerase II (Mus musculus); experiment: Inhibition of RNA polymerase II in mouse B16-F1 migrating cells assessed as fold change in Cdk5rap3-RNA stability at 0.1 mM measured by […] analysis relative to control cells
In short: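 Mouse B16-F1 melanoma cells grown to confluence on fibronectin in DMEM/10% FCS at 37 °C, 7% CO2. Migration induced by multiple scratches and 3 h incubation; unscratched controls. DRB 0.1 mM added 3 h before lysis. RNA from poly A-selected mRNA was sequenced (RNA-seq, three replicates per DRB group). Fold change computed for DRB-treated migrating vs DRB-treated control cells; cutoffs fold change >1.3, FDR <0.05.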

[19] = target: T1, RNA polymerase II (Mus musculus); experiment: Inhibition of RNA polymerase II in mouse B16-F1 migrating cells assessed as fold change in Ikzf4-RNA stability at 0.1 mM measured by ChIP-seq analysis relative to control cells
[20] = target: T1, RNA polymerase II (Mus musculus); experiment: Inhibition of RNA polymerase II in mouse B16-F1 migrating cells assessed as fold change in Rps15-RNA stability at 0.1 mM measured by […] analysis relative to control cells
[21] = target: T1, RNA polymerase II (Mus musculus); experiment: Inhibition of RNA polymerase II in mouse B16-F1 migrating cells assessed as fold change in Arpc4-RNA stability at 0.1 mM measured by […] analysis relative to control cells
[22] = target: T1, RNA polymerase II (Mus musculus); experiment: Inhibition of RNA polymerase II in mouse B16-F1 migrating cells assessed as fold change in Gulp1-RNA stability at 0.1 mM measured by ChIP-seq analysis relative to control cells
[23] = target: T1, RNA polymerase II (Mus musculus); experiment: Inhibition of RNA polymerase II in mouse B16-F1 migrating cells assessed as fold change in Grhpr-RNA stability at 0.1 mM measured by ChIP-seq analysis relative to control cells
[24] = target: T1, RNA polymerase II (Mus musculus); experiment: Inhibition of RNA polymerase II in mouse B16-F1 migrating cells assessed as fold change in Chd1-RNA stability at 0.1 mM measured by ChIP-seq analysis relative to control cells

Chain of Histone-lysine N-methyltransferase EZH2 (Mus musculus) (Q61188 whole entry): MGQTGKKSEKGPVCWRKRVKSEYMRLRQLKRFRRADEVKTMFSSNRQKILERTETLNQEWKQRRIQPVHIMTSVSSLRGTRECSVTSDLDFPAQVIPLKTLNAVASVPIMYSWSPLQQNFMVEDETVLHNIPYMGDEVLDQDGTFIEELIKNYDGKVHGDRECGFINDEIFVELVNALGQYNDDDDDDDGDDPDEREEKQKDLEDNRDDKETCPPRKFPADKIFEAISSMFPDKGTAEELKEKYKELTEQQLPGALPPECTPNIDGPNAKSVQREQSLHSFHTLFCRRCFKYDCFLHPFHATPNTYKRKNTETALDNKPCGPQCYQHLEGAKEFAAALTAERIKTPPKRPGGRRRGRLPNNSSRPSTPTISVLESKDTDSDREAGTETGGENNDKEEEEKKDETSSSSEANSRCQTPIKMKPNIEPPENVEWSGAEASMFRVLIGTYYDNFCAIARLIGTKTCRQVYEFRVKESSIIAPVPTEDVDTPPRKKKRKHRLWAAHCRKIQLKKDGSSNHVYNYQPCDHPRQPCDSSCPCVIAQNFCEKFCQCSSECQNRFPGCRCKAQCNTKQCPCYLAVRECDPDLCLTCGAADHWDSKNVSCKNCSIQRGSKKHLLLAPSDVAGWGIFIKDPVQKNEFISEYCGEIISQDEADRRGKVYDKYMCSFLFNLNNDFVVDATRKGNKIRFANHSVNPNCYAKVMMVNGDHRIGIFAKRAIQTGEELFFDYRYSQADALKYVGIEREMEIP

Work on `CCCc1cc(C)[nH]c(=O)c1CNC(=O)c1cc(-c2ccnc(N3CCN(C)CC3)c2)cc2c1cnn2C(C)C` yielded a log2FC [1] of 1.07, a log2FC [2] of 0.42 and a log2FC [3] of -0.42. The log2FC [4] was -0.39, the log2FC [5] was 0.51 and the log2FC [6] was -0.47. For the same compound, the log2FC [7] was 0.73, the log2FC [8] was 1.06 and the log2FC [9] was 0.45. The log2FC [10] was -0.72, the log2FC [11] was 0.46 and the log2FC [12] was -0.49. It also gave a log2FC [13] of -0.41, a log2FC [14] of 0.39 and a log2FC [15] of 0.38.
Compound `OC[C@H]1O[C@@H](n2cnc3cc(Cl)c(Cl)cc32)[C@H](O)[C@@H]1O` has a log2FC [16] of 0.49, a log2FC [17] of 0.95 and a log2FC [18] of 0.49. It also gave a log2FC [19] of 0.93, a log2FC [20] of 0.53 and a log2FC [21] of 0.44. The log2FC [22] was -0.97, the log2FC [23] was 1.02 and the log2FC [24] was -0.56.
